# According to ChEMBL document CHEMBL1144911, “Synthesis and biological evaluation of 5-substituted derivatives of the potent antiherpes agent (north)-methanocarbathymine” (J Med Chem, 2003):
# pEC50, pKi: −log10 of the molar value.
# Tests used:
# Human alphaherpesvirus 3 [1] = assay: Antiviral activity against 07/1 strain of thymidine kinase negative (TK-) Varicella-Zoster Virus (VZV); format: functional, organism-based
# Human alphaherpesvirus 3 [2] = assay: Cytotoxic concentration that causes growth inhibition of VZV infected Osteosarcoma cells; format: functional
# Homo sapiens [3] = species on record: Homo sapiens; assay: Cytotoxic concentration that produces 50% growth inhibition of human skin fibroblast in CPE assay; format: functional
# HFF [4] = assay: Cytotoxic concentration for 50% inhibition of cell growth of HSV-2 infected HFF cells determined by CPE assay; format: functional; settings: Homo sapiens
# [5] = Catalytic rate constant was determined; format: ADME
# Human alphaherpesvirus 1 = assay: Inhibitory concentration required to reduce HSV-1 induced cytopathogenic effect (CPE) by 50 % in HFF cells; format: functional, organism-based, herpes simplex virus; settings: Human alphaherpesvirus 1, HFF
# Human alphaherpesvirus 3 [6] = assay: Effective concentration against TK+ Varicella-Zoster Virus (VZV)YS strain; format: functional, organism-based
# Homo sapiens [7] = species on record: Homo sapiens; assay: Inhibitory concentration required to reduce HSV-1 induced cytopathogenic effect (CPE) in human skin fibroblast; format: functional, organism-based
# Human alphaherpesvirus 2 = assay: Inhibitory concentration required to reduce HSV-2 induced cytopathogenic effect (CPE) by 50 % in HFF cells; format: functional, organism-based; settings: Human alphaherpesvirus 2, HFF
# [8] = Minimum cytotoxic concentration that causes microscopically detectable alterations of cell morphology; format: functional
# [9] = system: Thymidine kinase (Herpes simplex virus type 1); assay: Catalytic turnover constant against HSV-1 thymidine kinase
# [10] = (§1) Inhibition constant against HSV-1 TK; format: functional, herpes simplex virus
# Summary of the method: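 Purified HSV-1 TK converts [methyl-³H]thymidine to its monophosphate in 50 mM Tris pH 7.5, 5 mM MgCl₂, 5 mM ATP, 2.5 mg/mL BSA under initial-velocity conditions. Three inhibitor concentrations are used, and apparent Ki is taken from Lineweaver–Burk double-reciprocal plots. Six independent assays.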
# HFF [11] = assay: Cytotoxic concentration for 50% inhibition of cell growth of HSV-1 infected HFF cells determined by CPE assay; format: functional; settings: Homo sapiens
# Human alphaherpesvirus 3 [12] = assay: Effective concentration against TK- Varicella-Zoster Virus (VZV) 07/1 strain; format: functional, organism-based
# Homo sapiens [13] = species on record: Homo sapiens; assay: Inhibitory concentration required to reduce HSV-2 induced cytopathogenic effect in human skin fibroblast; format: functional, organism-based
# [14] = Cytotoxic concentration that produces 50% inhibition of cell growth.; format: functional
# Human alphaherpesvirus 3 [15] = assay: Antiviral activity against OKA strain of thymidine kinase positive(TK+) Varicella-Zoster Virus (VZV); format: functional, organism-based
# Human alphaherpesvirus 3 [16] = assay: Minimum cytotoxic concentration that causes alterations of VZV infected Osteosarcoma cell morphology; format: functional
# Human alphaherpesvirus 3 [17] = assay: Effective concentration against TK+ Varicella-Zoster Virus (VZV) OKA strain; format: functional, organism-based
# Human alphaherpesvirus 3 [18] = assay: Effective concentration against TK- Varicella-Zoster Virus (VZV) YS/R strain; format: functional, organism-based
# Human alphaherpesvirus 3 [19] = assay: Antiviral activity against YS strain of thymidine kinase positive(TK+) Varicella-Zoster Virus (VZV); format: functional, organism-based
# Human alphaherpesvirus 3 [20] = assay: Antiviral activity against YS/R strain of thymidine kinase negative(TK-) Varicella-Zoster Virus (VZV); format: functional, organism-based
# HFF [21] = assay: Concentration to reduce Cowpox virus plaque reduction (VPR) by 50% in HFF cells; format: functional, cell-based; settings: Homo sapiens
# [22] = Selectivity index calculated as CC50/EC50 in the VPR assay of HSV-1; format: functional
# HFF [23] = assay: Inhibitory concentration for HSV-2 plaque reduction (VPR) by 50% in HFF cells; format: functional, cell-based; settings: Homo sapiens
# HFF [24] = assay: Inhibitory concentration to reduce Cowpox virus induced cytopathogenic effect by 50% in HFF cells; format: functional, cell-based; settings: Homo sapiens
# HFF [25] = assay: Inhibitory concentration for HSV-1 plaque reduction (VPR) by 50% in HFF cells; format: functional, cell-based; settings: Homo sapiens
# Homo sapiens [26] = species on record: Homo sapiens; assay: Inhibitory concentration required to reduce vaccinia virus induced cytopathogenic effect (CPE) in human skin fibroblast; format: functional, organism-based
# HFF [27] = assay: Concentration to reduce vaccinia virus plaque reduction (VPR) by 50% in HFF cells; format: functional, cell-based; settings: Homo sapiens
# HFF [28] = assay: Cytotoxic concentration for 50% inhibition of cell growth of HSV-2 infected HFF cells determined by VPR assay; format: functional; settings: Homo sapiens
# Summary of the method: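 Run in virus-infected HFF cells within the plaque reduction assay set-up. […] The value was converted from μg/mL to μM.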
# Homo sapiens [29] = species on record: Homo sapiens; assay: Inhibitory concentration required to reduce cowpox virus induced cytopathogenic effect (CPE) in human skin fibroblast; format: functional, organism-based
# HFF [30] = assay: Inhibitory concentration to reduce vaccinia virus induced cytopathogenic effect by 50% in HFF cells; format: functional, cell-based; settings: Homo sapiens
# Homo sapiens [31] = species on record: Homo sapiens; assay: Inhibitory concentration required to reduce vaccinia virus induced virus plaque reduction (VPR) in human skin fibroblast; format: functional, organism-based
# Homo sapiens [32] = species on record: Homo sapiens; assay: Cytotoxic concentration that produces 50% growth inhibition of human skin fibroblast in VPR assay; format: functional
# Homo sapiens [33] = species on record: Homo sapiens; assay: Inhibitory concentration required to reduce HSV-2 induced virus plaque reduction (VPR) in human skin fibroblast; format: functional, organism-based
# HFF [34] = assay: Cytotoxic concentration for 50% inhibition of cell growth of HSV-1 infected HFF cells determined by VPR assay; format: functional; settings: Homo sapiens
# [35] = Selectivity index calculated as CC50/EC50 in the study of VPR assay of vaccinia virus; format: functional
# [36] = Selectivity index calculated as CC50/EC50 in the study of cytopathogenic effect by HSV-1; format: functional
# [37] = as §1; format: functional, herpes simplex virus; remark: listed apart in the source
# [38] = Cytotoxic concentration against non transfected osteosarcoma cells non transfected (MG-63-hTK1); format: functional
# Summary of the method: (§2)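 Osteosarcoma lines (143B-TK⁻ with 0.1 mg/mL 5-BrdU selection; MG-63-hTK1; 143B-TK⁺-HSV1-WT with HAT) grown in MEM/10% FCS. Seeded at 2 × 10³ (143B lines) or 1.5 × 10³ (MG-63) cells/well, exposed to five concentrations over 0.5–500 μM for 4.5 days at 37 °C/5% CO₂. XTT added for 9 h, A450 (ref 750 nm) read against untreated wells. Three independent series in triplicate.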
# Homo sapiens [39] = species on record: Homo sapiens; assay: Inhibitory concentration required to reduce HSV-1 induced virus plaque reduction (VPR) in human skin fibroblast; format: functional, organism-based
# [40] = Cytotoxic concentration against osteosarcoma cells stably transfected with HSV-1 TK (143B-TK+-HSV-1-WT); format: functional; settings: Human alphaherpesvirus 1; summary of the method: as §2
# [41] = Selectivity index calculated as CC50/EC50 in the study of cytopathogenic effect by vaccinia virus; format: functional
# Homo sapiens [42] = species on record: Homo sapiens; assay: Inhibitory concentration required to reduce cowpox virus induced virus plaque reduction (VPR) in human skin fibroblast; format: functional, organism-based
# [43] = molecular target: T1, Thymidine kinase, cytosolic (Homo sapiens) (UniProt P04183); settings: herpes simplex virus
# T1 sequence (whole entry): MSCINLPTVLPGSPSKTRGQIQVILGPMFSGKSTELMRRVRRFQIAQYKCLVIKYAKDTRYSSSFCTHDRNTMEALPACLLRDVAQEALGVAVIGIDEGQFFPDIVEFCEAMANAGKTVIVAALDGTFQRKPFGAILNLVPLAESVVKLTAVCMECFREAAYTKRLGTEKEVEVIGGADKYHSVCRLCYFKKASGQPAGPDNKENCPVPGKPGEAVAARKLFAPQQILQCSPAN
# [44] = Inhibitory activity against HSV-1-TK transfected osteosarcoma cells; format: functional; summary of the method: as §2
# [45] = Cytotoxic concentration against HSV-1 TK- transfected osteosarcoma cells; format: functional; settings: Human alphaherpesvirus 1; summary of the method: as §2
# [46] = Cytotoxic concentration against HSV-1 TK-transfected osteosarcoma cells; format: functional; settings: Human alphaherpesvirus 1; summary of the method: as §2
smiles,measurement,setting,value
O=c1[nH]c(=O)n([C@H]2C[C@H](O)[C@]3(CO)C[C@H]23)cc1/C=C/Br,pEC50,Human alphaherpesvirus 3 [1],< 5.30
same,CC50,Human alphaherpesvirus 3 [2],> 200 µM
same,CC50,Homo sapiens [3],> 291 µM
same,CC50,HFF [4],> 291 µM
same,k cat,[5],0.07 s⁻¹
same,pEC50,Human alphaherpesvirus 1,5.19
same,pEC50,Human alphaherpesvirus 3 [6],8.15
same,pEC50,Homo sapiens [7],5.19
same,pEC50,Human alphaherpesvirus 2,< 3.54
same,MCC,[8],> 5 µM
same,k cat,[9],0.07 s⁻¹
same,pKi,[10],4.20
same,CC50,HFF [11],> 291 µM
same,pEC50,Human alphaherpesvirus 3 [12],< 5.30
same,pEC50,Homo sapiens [13],< 3.54
same,CC50,[14],> 200 µM
same,pEC50,Human alphaherpesvirus 3 [15],8.30
same,MCC,Human alphaherpesvirus 3 [16],> 5 µM
same,pEC50,Human alphaherpesvirus 3 [17],8.30
same,pEC50,Human alphaherpesvirus 3 [18],< 5.30
same,pEC50,Human alphaherpesvirus 3 [19],8.15
same,pEC50,Human alphaherpesvirus 3 [20],< 5.30
O=c1[nH]c(=O)n([C@H]2C[C@H](O)[C@]3(CO)C[C@H]23)cc1Br,pEC50,Human alphaherpesvirus 3 [1],< 4.70
same,CC50,Human alphaherpesvirus 3 [2],> 200 µM
same,pEC50,HFF [21],4.97
same,SI,[22],> 3320
same,pEC50,HFF [23],6.42
same,pEC50,HFF [24],4.44
same,CC50,Homo sapiens [3],> 315 µM
same,pEC50,HFF [25],7.02
same,pEC50,Homo sapiens [26],5.70
same,CC50,HFF [4],> 315 µM
same,pEC50,HFF [27],5.09
same,CC50,HFF [28],> 315 µM
same,k cat,[5],0.15 s⁻¹
same,pEC50,Human alphaherpesvirus 1,5.91
same,pEC50,Human alphaherpesvirus 3 [6],6.70
same,pEC50,Homo sapiens [7],5.91
same,pEC50,Homo sapiens [29],4.44
same,pEC50,Human alphaherpesvirus 2,5.66
same,MCC,[8],> 50 µM
same,k cat,[9],0.15 s⁻¹
same,CC50,HFF [11],> 315 µM
same,pEC50,HFF [30],5.70
same,pEC50,Human alphaherpesvirus 3 [12],< 4.70
same,pEC50,Homo sapiens [13],5.66
same,pEC50,Homo sapiens [31],5.09
same,CC50,Homo sapiens [32],> 315 µM
same,CC50,[14],> 200 µM
same,pEC50,Homo sapiens [33],6.42
same,pEC50,Human alphaherpesvirus 3 [15],6.70
same,CC50,HFF [34],> 315 µM
same,MCC,Human alphaherpesvirus 3 [16],> 50 µM
same,pEC50,Human alphaherpesvirus 3 [17],6.70
same,SI,[35],>38
same,pEC50,Human alphaherpesvirus 3 [18],5.40
same,SI,[36],> 256
same,pKi,[37],4.16
same,CC50,[38],330 µM
same,pEC50,Homo sapiens [39],7.02
same,pEC50,Human alphaherpesvirus 3 [19],6.70
same,CC50,[40],150 µM
same,SI,[41],>156
same,pEC50,Homo sapiens [42],4.97
same,pEC50,Human alphaherpesvirus 3 [20],5.40
Cc1cn([C@H]2C[C@H](O)[C@@H](CO)O2)c(=O)[nH]c1=O [DOXRIBTIMINE],k cat,[5],0.35 s⁻¹
same,k cat,[43],0.35 s⁻¹
Nc1nc2c(ncn2COC(CO)CO)c(=O)[nH]1 [GANCICLOVIR],CC50,[44],75 µM
same,k cat,[43],0.1 s⁻¹
same,CC50,[45],200 µM
same,CC50,[46],75 µM
same,CC50,[38],300 µM
O=c1[nH]c(=O)n([C@H]2C[C@H](O)[C@@H](CO)O2)cc1/C=C/Br [BRIVUDINE],pEC50,Human alphaherpesvirus 3 [1],< 3.82
same,CC50,Human alphaherpesvirus 3 [2],> 400 µM
same,pEC50,Human alphaherpesvirus 3 [6],8.10
same,MCC,[8],> 150 µM
same,pEC50,Human alphaherpesvirus 3 [12],< 3.82
same,CC50,[14],> 400 µM
same,pEC50,Human alphaherpesvirus 3 [15],8.30
same,MCC,Human alphaherpesvirus 3 [16],> 150 µM
same,pEC50,Human alphaherpesvirus 3 [17],8.30
same,pEC50,Human alphaherpesvirus 3 [18],< 3.82
same,pEC50,Human alphaherpesvirus 3 [19],8.10
same,pEC50,Human alphaherpesvirus 3 [20],< 3.82
